High-throughput results deposited in PubChem BioAssay by several laboratories.
This is a sample that favours compounds with a hit; in the whole collection about 1.2% have one here.
Runt-SMMHC FRET: inhibitors of human RUNX1 Runt domain binding to CBFb-SMMHC. Q01196+Q13951. Cerulean-Runt/Venus-CBFb-SMMHC FRET ratio 530/480, 1 h. inhibition, % at 20 µM. hit rate 0.74% among 220,000;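 active = mean inhibition across duplicate retests at 20 µM reaching about 50%, limit read from the data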;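 note: inhibitors lower the FRET ratio by blocking Runt binding to CBFb-SMMHC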
Target sequence (Q01196 whole entry, looked up, the tested form may be a part): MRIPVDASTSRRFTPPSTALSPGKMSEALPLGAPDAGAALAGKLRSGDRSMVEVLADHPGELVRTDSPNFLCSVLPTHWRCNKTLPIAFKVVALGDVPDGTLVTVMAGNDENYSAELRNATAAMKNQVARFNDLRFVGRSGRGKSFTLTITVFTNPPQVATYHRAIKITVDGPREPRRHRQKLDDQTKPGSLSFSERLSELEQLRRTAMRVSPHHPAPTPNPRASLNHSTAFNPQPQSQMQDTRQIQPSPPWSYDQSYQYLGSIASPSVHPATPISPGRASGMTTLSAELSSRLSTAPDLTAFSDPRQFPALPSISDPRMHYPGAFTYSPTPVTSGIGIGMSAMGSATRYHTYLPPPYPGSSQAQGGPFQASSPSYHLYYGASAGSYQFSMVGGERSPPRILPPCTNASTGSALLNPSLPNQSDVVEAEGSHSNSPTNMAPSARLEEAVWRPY
Target sequence (Q13951 whole entry, looked up, the tested form may be a part): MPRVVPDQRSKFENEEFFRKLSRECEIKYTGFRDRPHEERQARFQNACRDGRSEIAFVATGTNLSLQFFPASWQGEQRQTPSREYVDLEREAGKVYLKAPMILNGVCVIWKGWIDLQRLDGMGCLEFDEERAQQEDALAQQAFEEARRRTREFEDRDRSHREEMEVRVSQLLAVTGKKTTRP
Runt-CBFb FRET: Runt domain-CBFb interaction inhibition; AID 1496; inhibition, % at 20 µM; hit rate 0.46% among 220,000; Cerulean-Runt/Venus-CBFb FRET ratio 530/480, 1 h; Q01196+Q13951;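 active = inhibition over about 50% at 20 µM in the single-dose screen, limit read from the data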
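System: Cerulean-labeled Runt domain protein | Quantity: 100 nM of each labeled protein | Schedule: 1 h compound exposure, room temperature | Detection: Fluorescence energy transfer, 422 nm excitation, 530/480 nm emission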
RanGTP-Imp inh: inhibitors of RanGTP-importin-beta interaction, primary screen, biochemical, FRET, CFP-Ran, YFP-importin-beta, homogeneous | cell-free CFP-Ran/YFP-importin-beta FRET ratio | hit rate 1.1% among 300,000 | inhibition, % (test concentration not listed);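 active = more than half of the replicate wells show a fall in the fluorescence ratio signal beyond about 16%, limit read from the data, passing the limit was not always enough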
CaV13 FRET inh: Primary screen for inhibitors of IQ motif and Ca2+-dependent inactivation inhibitor domain binding in CACNA1D, Förster resonance energy transfer in living cells, …. hit rate 0.098% among 340,000. AID 743397. HEK cells, CFP/YFP FRET ICDI-IQ, plate reader, 10 min; percent FRET-ratio fall versus neutral wells. inhibition, % at 12.3 µM;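 active = mean replicate inhibition of at least 30% and at least 1% of replicates passing that level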
YIC counter: counter-screen YIC FRET for RanGTP-importin-beta inhibitors. hit rate 40% among 1,000. Purified YIC probe, intramolecular FRET ratio YFP/CFP. IC50, µM. shares compounds with RanGTP-Imp inh;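 active = fitted half-maximal inhibitory concentration no more than tenfold above the top dose tested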
Each line names hits and unclear results; the compound was inactive in the other large screens (follow-up assays come after a bar, where shown).

CCCCCCNC(=O)C(C#N)c1nc2ccccc2nc1N1CCOCC1 (centres undefined)	none (no result: CaV13 FRET inh)
O=C(Cn1c2ccccc2c(=O)c2ccccc21)Nc1ccccc1F	Runt-CBFb FRET 119.1, RanGTP-Imp inh 35.8 | YIC counter 6.63
O=c1ccc2ccc(O[C@@H]3O[C@H](CO)[C@@H](O)[C@H](O)[C@H]3O)c(O)c2o1	none (no result: Runt-SMMHC FRET, Runt-CBFb FRET, RanGTP-Imp inh)
CC12OC1C1(O)CCCC1=CC2=O (centres undefined)	RanGTP-Imp inh 19.8 (no result: Runt-SMMHC FRET, Runt-CBFb FRET, CaV13 FRET inh) | YIC counter inactive
Cc1ccc(Cn2c(=N)c(C(=O)NCCN3CCOCC3)cc3c(=O)n4ccccc4nc32)cc1	none (no result: Runt-SMMHC FRET, Runt-CBFb FRET)
COC(=O)c1cc2c(c3c4cc(C)ccc4n(C(=O)c4ccccc4)c13)C(=O)N(Cc1ccccc1)C2	none (no result: Runt-SMMHC FRET, Runt-CBFb FRET, RanGTP-Imp inh)
Cc1c(Cl)c([N+](=O)[O-])nn1CCCC(=O)Nc1sc2c(c1C(N)=O)CCC(C)C2 (centres undefined)	RanGTP-Imp inh 24.4 | YIC counter inactive
CCC(=O)Nc1cccc(NC(=S)NC(=O)c2cccs2)c1	RanGTP-Imp inh 25 | YIC counter inactive
CCOc1ccc(-n2c(N)c(C(=O)NCc3ccco3)c3nc4ccccc4nc32)cc1	Runt-SMMHC FRET 86, RanGTP-Imp inh 25 (no result: CaV13 FRET inh) | YIC counter 21
COc1cc(NC(=O)Cn2ncc(Cl)c(Cl)c2=O)c(C)cc1[N+](=O)[O-]	RanGTP-Imp inh 27.4 | YIC counter inactive
CN1CCN(c2ccc(S(=O)(=O)N3CCCCC3)cc2NC(=O)Cc2ccc(Cl)cc2)CC1	RanGTP-Imp inh 40.3 | YIC counter inactive
O=C(Cc1ccc(Cl)cc1)Nc1cc(S(=O)(=O)N2CCOCC2)ccc1N1CCCC1	none
CC(NCc1cccs1)C(=O)NC1CCCCC1 (centres undefined)	RanGTP-Imp inh 17.4 | YIC counter inactive
COCCCn1cnc2c(c1=O)c1nc3ccccc3nc1n2-c1ccc(C)cc1	none
OC(c1ccccc1)C1(c2ccccc2)CCN(Cc2ccccc2)CC1 (centres undefined)	none (no result: Runt-SMMHC FRET, Runt-CBFb FRET, RanGTP-Imp inh)
